The source of these data is ChEMBL document CHEMBL4118252, “Identification of novel thiazolo[5,4-d]pyrimidine derivatives as human A1 and A2A adenosine receptor antagonists/inverse agonists” (Bioorg Med Chem, 2018).

By Ki is commonly meant a measure of affinity in units of concentration, obtained from inhibition or displacement. As a reminder, the inhibition is the percentage by which the read-out fell short of the control. For orientation: IC50 means the point on the concentration scale where inhibition reaches its midpoint. A word on the Emax: it is the greatest response seen or fitted, relative to the assay's reference.

Assay [1] deals with T1, Adenosine receptor A2a (Homo sapiens, UniProt P29274). Kind of assay: Displacement of [3H]-ZM 241,385 from human A2A adenosine receptor expressed in CHO cell membranes after 60 mins by scintillation counting method. Summed up:
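hA2A CHO membranes (50 µg protein/100 µl), 1 nM [3H]-ZM 241385, graded test concentrations, 60 min at 4°C in 50 mM Tris-HCl pH 7.4 with 10 mM MgCl2. Nonspecific: 1 µM ZM 241385.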

The next assay addresses T2, Adenosine receptor A3 (Homo sapiens, UniProt P0DMS8).
T2 sequence (P0DMS8 whole entry): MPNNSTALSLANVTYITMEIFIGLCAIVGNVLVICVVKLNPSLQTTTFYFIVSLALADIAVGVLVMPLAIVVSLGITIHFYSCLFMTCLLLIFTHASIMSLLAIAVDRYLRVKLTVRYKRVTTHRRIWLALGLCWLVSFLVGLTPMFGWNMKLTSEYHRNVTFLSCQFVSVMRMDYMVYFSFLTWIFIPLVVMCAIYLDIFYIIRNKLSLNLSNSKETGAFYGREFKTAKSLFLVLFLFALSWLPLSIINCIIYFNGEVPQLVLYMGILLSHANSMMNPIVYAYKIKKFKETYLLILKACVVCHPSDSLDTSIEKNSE
As to the kind of experiment: Displacement of [125I]-ABMECA from human A3 adenosine receptor expressed in CHO cell membranes after 120 mins by scintillation counting method. Background: In a radioligand displacement assay an active substance lowers the binding of a labelled ligand.

Assay [2] concerns the target T3, Adenosine receptor A2b (Homo sapiens) (UniProt P29275).
T3 sequence (whole entry): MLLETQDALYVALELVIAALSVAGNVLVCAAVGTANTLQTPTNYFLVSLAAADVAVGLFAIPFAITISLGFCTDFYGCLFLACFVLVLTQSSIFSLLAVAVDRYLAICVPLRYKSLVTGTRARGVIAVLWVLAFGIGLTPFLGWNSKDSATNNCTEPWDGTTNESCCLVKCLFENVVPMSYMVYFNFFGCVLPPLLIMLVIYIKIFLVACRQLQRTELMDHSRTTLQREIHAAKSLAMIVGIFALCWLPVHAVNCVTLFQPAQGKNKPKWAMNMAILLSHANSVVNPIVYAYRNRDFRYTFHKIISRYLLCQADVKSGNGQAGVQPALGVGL
As to the kind of experiment: Antagonist activity at human A2B adenosine receptor assessed as inhibition of NECA-stimulated cAMP level at 10 uM after 30 mins by Alphascreen assay relative to control. In kind it is functional. In general terms: Changes in cAMP serve as a functional read-out for many G protein-coupled receptors.

The target in a further assay is T4, Adenosine receptor A2b (Homo sapiens, UniProt P29275).
T4 sequence (P29275 whole entry): T3 sequence (whole entry)
Kind of assay: Antagonist activity at human A2B adenosine receptor assessed as inhibition of NECA-stimulated cAMP level after 30 mins by Alphascreen assay. In kind it is functional. Summed up: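 Cells with compounds and anti-cAMP acceptor beads 30 min, then streptavidin donor beads plus biotinylated cAMP 1 h; AlphaScreen read. IC50 by sigmoid nonlinear regression.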

In assay [3] the target is T5, Adenosine receptor A1 (Homo sapiens, UniProt P30542).
T5 sequence (P30542 whole entry): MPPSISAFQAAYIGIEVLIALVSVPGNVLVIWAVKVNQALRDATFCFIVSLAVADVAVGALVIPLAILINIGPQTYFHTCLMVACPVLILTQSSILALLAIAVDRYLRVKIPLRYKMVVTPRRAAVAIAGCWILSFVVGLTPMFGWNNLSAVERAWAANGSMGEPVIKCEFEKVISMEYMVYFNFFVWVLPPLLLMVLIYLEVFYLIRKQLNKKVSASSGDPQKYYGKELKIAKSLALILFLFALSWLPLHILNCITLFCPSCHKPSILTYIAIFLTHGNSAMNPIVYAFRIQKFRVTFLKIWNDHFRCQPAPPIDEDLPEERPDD
As to the kind of experiment: Displacement of [3H]-DPCPX from human A1 adenosine receptor expressed in CHO cell membranes after 90 mins by scintillation counting method. Summed up: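 Membranes from CHO cells expressing hA1 (50 µg protein/100 µl) incubated with 1 nM [3H]-DPCPX and varying test concentrations, 25°C, 90 min, 50 mM Tris-HCl pH 7.4. Nonspecific binding with 1 µM DPCPX. Filtration over glass fiber filters, scintillation counting.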

For assay [4], the target named is T1, Adenosine receptor A2a. As to the kind of experiment: Antagonist activity at human A2A adenosine receptor expressed in CHO cells assessed as inhibition of CGS21680-stimulated cAMP level after 30 mins by Alphascreen assay relative to control. In kind it is functional, cell-based. Summed up: (§1)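 Same hA2A CHO cAMP experiment run in presence of CGS 21680 (10 nM); compounds at varied concentrations, AlphaScreen cAMP detection (30 min, then 1 h). IC50 via sigmoid nonlinear regression, Emax efficacy; four experiments in triplicate, mean ± SEM.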

The target of assay [5] is T1, Adenosine receptor A2a. Kind of assay: Antagonist activity at human A2A adenosine receptor expressed in CHO cells assessed as inhibition of CGS21680-stimulated cAMP level after 30 mins by Alphascreen assay. In kind it is functional, cell-based. Summed up: as §1
The target in assay [6] is T1, Adenosine receptor A2a. As to the kind of experiment: Inverse agonist activity at human A2A adenosine receptor expressed in CHO cells assessed as inhibition of basal cAMP level after 30 mins by Alphascreen assay. In kind it is functional, cell-based. Summed up:
(§2)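 hA2A CHO cells exposed to varied compound concentrations without agonist, measuring decrease of basal cAMP; AlphaScreen detection (30 min acceptor beads, then 1 h donor beads with biotinylated cAMP). IC50 from sigmoid nonlinear fit, Emax efficacy; mean ± SEM.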

The target of assay [7] is T1, Adenosine receptor A2a. As to the kind of experiment: Inverse agonist activity at human A2A adenosine receptor expressed in CHO cells assessed as inhibition of basal cAMP level after 30 mins by Alphascreen assay relative to control. In kind it is functional, cell-based. Summed up:
as §2

In assay [8] the target is T5, Adenosine receptor A1. Kind of assay: Antagonist activity at human A1 adenosine receptor expressed in CHO cells assessed as inhibition of CCPA-induced reduction of forskolin-stimulated cAMP level after 30 mins by Alphascreen assay. In kind it is functional, cell-based. Summed up: (§3)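 hA1 CHO cells given Forskolin (5 µM) and 1 nM CCPA with varied compound concentrations; AlphaScreen cAMP detection (30 min with acceptor beads, then donor beads/biotinylated cAMP 1 h). IC50 by sigmoid nonlinear regression; Emax as efficacy in reversing CCPA inhibition; mean ± SEM.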

Assay [9] has as its target T6, Adenosine receptor A1 (Homo sapiens) (UniProt P30542).
T6 sequence (whole entry): T5 sequence (P30542 whole entry)
As to the kind of experiment: Antagonist activity at human A1 adenosine receptor expressed in CHO cells assessed as inhibition of CCPA-induced reduction of forskolin-stimulated cAMP level after 30 mins by Alphascreen assay relative to control. In kind it is functional, cell-based. Summed up: as §3

Assay [10] deals with T6, Adenosine receptor A1 (Homo sapiens). Kind of assay: Modulation of human A1 adenosine receptor expressed in CHO cells assessed as forskolin-stimulated cAMP level after 30 mins by Alphascreen assay relative to control. In kind it is functional, cell-based. Summed up:
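In hA1 CHO cells, compounds incubated with Forskolin (5 µM) without agonist; cAMP quantified by AlphaScreen (30 min acceptor-bead step, then 1 h donor beads and biotinylated cAMP). Expressed as % of Forskolin-stimulated cAMP (100%); mean ± SEM.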

Assay [11] deals with T1, Adenosine receptor A2a. Kind of assay: Displacement of [3H]-ZM 241,385 from human A2A adenosine receptor expressed in CHO cell membranes at 10 uM after 60 mins by scintillation counting method relative to control. Summed up:
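Using 1 nM [3H]-ZM 241385 on hA2A CHO membranes, 60 min, 4°C, 50 mM Tris-HCl pH 7.4, 10 mM MgCl2; 1 µM ZM 241385 for nonspecific binding; filtered and counted. Percent inhibition measured at 10 µM compound.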

T1 sequence (P29274 whole entry): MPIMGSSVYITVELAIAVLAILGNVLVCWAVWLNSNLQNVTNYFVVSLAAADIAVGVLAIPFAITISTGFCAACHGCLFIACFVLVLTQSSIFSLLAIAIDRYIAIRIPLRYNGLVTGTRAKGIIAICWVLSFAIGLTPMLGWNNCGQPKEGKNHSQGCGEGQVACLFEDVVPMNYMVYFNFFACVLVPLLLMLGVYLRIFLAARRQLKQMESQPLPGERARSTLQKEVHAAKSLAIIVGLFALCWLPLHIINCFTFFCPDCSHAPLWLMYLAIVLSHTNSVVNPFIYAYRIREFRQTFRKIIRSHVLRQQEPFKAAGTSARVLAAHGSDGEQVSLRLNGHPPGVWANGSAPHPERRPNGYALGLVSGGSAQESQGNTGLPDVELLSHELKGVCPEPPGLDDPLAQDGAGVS

`Cc1nc2c(N)nc(NCc3cccs3)nc2s1`: on Adenosine receptor A2a [1], the affinity, expressed as Ki, was 313 nM.

`Nc1nc(NCc2cccs2)nc2sc(-c3cnccn3)nc12`: on Adenosine receptor A2a [1], the Ki turned out to be 219 nM.

In the case of `COc1ccccc1CNc1nc(N)c2nc(C)sc2n1`, the Ki on Adenosine receptor A2a [1] is 135 nM.

With `COc1ccc(CCNc2nc(N)c3nc(-c4ccccc4)sc3n2)cc1`, the Ki was 3530 nM at Adenosine receptor A3, 403 nM on Adenosine receptor A2a [1] and 485 nM on Adenosine receptor A1 [3]. Also, the inhibition in assay [2] came to 33%. Further, on Adenosine receptor A2b, the IC50 is > 10000 nM.

In the case of `COc1cccc(CNc2nc(N)c3nc(C)sc3n2)c1`, on Adenosine receptor A2a [1], the affinity, expressed as Ki, was 212 nM.

Consider `COc1ccccc1CNc1nc(N)c2nc(-c3cnccn3)sc2n1`, for which, at Adenosine receptor A2a [1], the affinity corresponds to a Ki of 79 nM. Compared with the last compound, the Ki is about 2.7-fold lower.

As for `COc1cccc(CNc2nc(N)c3nc(-c4ccccc4)sc3n2)c1`, the Emax was found to be 128% on Adenosine receptor A2a [4] and 52% at Adenosine receptor A2a [7]. Further, the IC50 was 66 nM at Adenosine receptor A2a [5] and 48 nM on Adenosine receptor A2a [6]. This compound registered a Ki on Adenosine receptor A2a [1] of 42 nM.

Take `Nc1nc(NCc2ccccc2)nc2sc(-c3ccccc3)nc12`: affinity on Adenosine receptor A2a [1] was put at a Ki of 116 nM.

As to `Nc1nc(NCc2cccs2)nc2sc(-c3ccccc3)nc12`, the Emax is 131% on Adenosine receptor A2a [4] and 64% on Adenosine receptor A2a [7]. Moreover, the IC50 worked out at 43 nM on Adenosine receptor A2a [5] and 36 nM at Adenosine receptor A2a [6]. Besides, the Ki on Adenosine receptor A2a [1] came to 28 nM.

`Cc1nc2c(N)nc(NCc3ccccc3)nc2s1` displayed a Ki on Adenosine receptor A2a [1] of 532 nM.

Take `Cc1nc2c(N)nc(NCCc3ccccc3)nc2s1`: the values for the Ki at Adenosine receptor A3, at Adenosine receptor A2a [1] and on Adenosine receptor A1 [3] were 548 nM, 78 nM and 140 nM, respectively. Besides, the IC50 at Adenosine receptor A2b was 1100 nM.

On to `Nc1nc(NCCc2ccccc2)nc2sc(-c3ccccc3)nc12`, for which the Ki on Adenosine receptor A3 came to 2270 nM; on Adenosine receptor A2a [1], 406 nM; at Adenosine receptor A1 [3], 121 nM. In addition, the IC50 at Adenosine receptor A2b turned out to be 4380 nM.

As to `Cc1nc2c(N)nc(NCCc3cccs3)nc2s1`, the Emax at Adenosine receptor A2a [4] came to 124%; in assay [9], 98%; at Adenosine receptor A2a [7] it was 58%. The IC50 is 107 nM at Adenosine receptor A1 [8], 102 nM at Adenosine receptor A2a [5], 134 nM on Adenosine receptor A2b and 83 nM at Adenosine receptor A2a [6]. In addition, the Ki on Adenosine receptor A3 was found to be 1520 nM; on Adenosine receptor A2a [1], 61 nM; at Adenosine receptor A1 [3], 92 nM. Further, the Activity in assay [10] came to 100%.

At Adenosine receptor A2a [1], `COc1cccc(CNc2nc(N)c3nc(-c4cnccn4)sc3n2)c1` gave a Ki of 973 nM.

`Cc1nc2c(N)nc(Nc3ccccc3)nc2s1`: the Ki on Adenosine receptor A2a [1] is 608 nM.

As for `Nc1nc(Nc2ccccc2)nc2sc(-c3ccccc3)nc12`, the inhibition at Adenosine receptor A2a [11] was 1%. Also, at Adenosine receptor A2a [1], the Ki is > 10000 nM.

With `COc1ccccc1CNc1nc(N)c2nc(-c3ccccc3)sc2n1`, the IC50 on Adenosine receptor A2a [5] is 7.63 nM; at Adenosine receptor A2a [6], 5.34 nM. Further, at Adenosine receptor A2a [1], the Ki was found to be 4.72 nM.

`Nc1nc(NCCc2ccc(O)cc2)nc2sc(-c3ccccc3)nc12`: the figures for the Ki at Adenosine receptor A3, at Adenosine receptor A2a [1] and on Adenosine receptor A1 [3] were 1610 nM, 96 nM and 242 nM, respectively. The IC50 on Adenosine receptor A2b is 7520 nM.
